For orientation: viability means a read-out of living cells in per cent, often relative to untreated cells. Broadly, the inhibition is the change of the read-out against control, counted positive when it falls.

Molecules are shown by their SMILES. The source made the active and inactive calls. Cut-off read from the data, not from the text of the source, unless noted: active = inhibition above about 30%; inactive = the rest.

A short description of test [1]: Her2 expression decrease, cell viability multiplex – SKBR3 breast tumor cells, AlphaScreen, ATP viability, primary screen (AID 461;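 active = Her2 level under about 52% in both replicate screens, with viability over 70% of control, limit read from the data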;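 for Her2 level: lower value means less Her2 protein in the cells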;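 for viability: percent of carrier control wells set as 100% viability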). As to conditions: SKBR3 Her2 protein level, 18-24 h, measured here: SKBR3 viability, ATP luminescence, at 10 µM. On the technique in general: Alpha assays give light when donor and acceptor beads are brought close together.
For test [2], the target named is Receptor tyrosine-protein kinase erbB-2 (Homo sapiens) (UniProt P04626). Described as above. As to conditions: 18-24 h, at 10 µM, stronger effect = lower value.
Chain of Receptor tyrosine-protein kinase erbB-2 (Homo sapiens) (P04626 whole entry, looked up): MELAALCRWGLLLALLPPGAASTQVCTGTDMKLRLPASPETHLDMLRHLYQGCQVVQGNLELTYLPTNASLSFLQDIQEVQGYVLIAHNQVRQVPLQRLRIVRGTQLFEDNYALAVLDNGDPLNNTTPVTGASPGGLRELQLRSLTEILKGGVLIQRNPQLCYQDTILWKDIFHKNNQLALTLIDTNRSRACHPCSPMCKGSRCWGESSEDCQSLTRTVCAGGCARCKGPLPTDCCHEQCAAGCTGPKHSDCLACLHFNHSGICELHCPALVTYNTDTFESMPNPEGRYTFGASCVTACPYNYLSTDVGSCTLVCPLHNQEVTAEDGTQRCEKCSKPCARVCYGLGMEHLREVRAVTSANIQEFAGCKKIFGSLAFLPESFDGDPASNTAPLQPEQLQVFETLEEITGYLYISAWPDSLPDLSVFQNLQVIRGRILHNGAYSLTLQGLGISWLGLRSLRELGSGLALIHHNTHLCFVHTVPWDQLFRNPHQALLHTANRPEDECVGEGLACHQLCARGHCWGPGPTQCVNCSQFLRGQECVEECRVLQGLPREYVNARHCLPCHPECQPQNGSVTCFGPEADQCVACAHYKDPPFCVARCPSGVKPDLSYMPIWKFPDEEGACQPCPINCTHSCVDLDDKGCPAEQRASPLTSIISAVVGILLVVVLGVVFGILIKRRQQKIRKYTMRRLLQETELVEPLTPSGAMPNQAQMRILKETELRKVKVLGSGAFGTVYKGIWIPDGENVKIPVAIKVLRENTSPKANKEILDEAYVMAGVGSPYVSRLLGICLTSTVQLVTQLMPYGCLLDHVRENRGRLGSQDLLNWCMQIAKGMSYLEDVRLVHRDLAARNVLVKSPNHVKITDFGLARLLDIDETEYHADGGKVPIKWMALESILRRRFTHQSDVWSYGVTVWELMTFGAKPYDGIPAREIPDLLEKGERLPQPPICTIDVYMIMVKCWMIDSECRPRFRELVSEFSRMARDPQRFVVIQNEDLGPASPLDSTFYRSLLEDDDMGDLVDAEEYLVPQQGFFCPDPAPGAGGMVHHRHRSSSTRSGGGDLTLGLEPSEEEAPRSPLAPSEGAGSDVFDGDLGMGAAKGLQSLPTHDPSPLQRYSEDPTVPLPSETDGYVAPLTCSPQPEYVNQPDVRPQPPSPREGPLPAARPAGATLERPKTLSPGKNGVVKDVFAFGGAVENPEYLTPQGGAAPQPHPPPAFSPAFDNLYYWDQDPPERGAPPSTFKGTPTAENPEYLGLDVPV
A short description of test [3]: reduced viability of SK-BR-3 breast cancer cells – cell-based, 24 h, human, pilot screen (AID 572;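 active = viability at or below 10% of carrier control in both of two separate runs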;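 note: compound exposure lasted between 18 and 24 h rather than exactly 24 h; 100% = carrier-treated control wells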). As to conditions: SK-BR-3 viability, CellTiter-Glo luminescence, at 10 µM, stronger effect = lower value. (Cellular ATP, detected with luciferase, serves as a proxy for viable cell number.)
Test [4] is described as follows: HUVEC growth inhibition – cell-based, human, primary screen (AID 575;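 active = viability at or below 30% in both replicate assays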;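 note: 100% = median of untreated cell wells with 0.1% DMSO on each plate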). As to conditions: HUVEC proliferation, CellTiter-Glo luminescence, 72 h; at 10 µM; stronger effect = lower value. Put shortly:
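Assay system: primary human umbilical vein endothelial cells / Buffer or medium: endothelial basal medium with 2% FBS plus growth supplements / Compound dosing: one dose, 10 µM final, 0.1% DMSO / Timing: 72 h treatment at 37 °C / Signal: CTG luminescence / Benchmarks: 32 DMSO-only cell-control wells (high), 32 MePR drug-control wells (low) per plate / Plate: collagen-coated 384-well format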

Test [5] is described as follows: H69AR cell proliferation blockers – human, duplicate replicates, primary screen (AID 580;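 active = viability at or under a set limit in both replicates, limit being median viability minus 3 SD, cut at about 48% in these data, passing the limit was not always enough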;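 note: 100% = mean luminescence of untreated wells and 0% = no signal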). As to conditions: H69AR lung tumor cells viability, ATP luminescence, 72 h; at 10 µM; stronger effect = lower value.
A short description of test [6]: MRP1 drug-resistance reversers in H69AR cells – cell-based, doxorubicin co-treatment, pilot screen (AID 601;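 active = viability loss from added drug above about 55%, and viability with drug at most 40%, in both replicates, limit read from the data, passing the limit was not always enough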). As to conditions: CellTiter-Glo, 72 h, at 10 µM; for differential viability (reversal): stronger effect = higher value.
Test [7] is described as follows: yeast transport mutant growth inhibition pilot in 384-well plates, post-Golgi transport modulator project (AID 636; in the data active = inhibition above about 31%). As to conditions: absorbance 615 nm, about 18 h, stronger effect = higher value.
Test [8] in a line: growth suppression of yeast trafficking mutant, preliminary HTS, modulators of trafficking downstream of Golgi apparatus project, 1536-format plate, OD 615 nm (AID 637). As to conditions: yeast transport mutant growth, absorbance 615 nm, 18 h; stronger effect = higher value.
Setting [9] is: H69AR cells + 2 uM doxorubicin, measured here: viability with 2 uM doxorubicin, stronger effect = lower value.
The mark [10] stands for this setting: H69AR cells, compound alone cytotoxicity.

On to `Cc1noc(C)c1C(=O)OCC(=O)Nc1ccccc1C(=O)NC(C)c1ccccc1` (stereo not given), for which the viability in test [1] was 90.5%; in test [3], 90.5% (inactive); in test [4], 70.5% (inactive); in test [5], 87.2% (inactive); in test [6] (setting [9]) it was 94.1%; in test [6] (setting [10]) it was 87.2%. Moreover, in test [2], the Her2 level is 86% (inactive). In addition, in test [6] (H69AR cells + 2 uM doxorubicin), the differential viability (reversal) is -6.91% (inactive). The inhibition in test [7] is -4.93% (inactive); in test [8] it was 6.72% (inactive).
With `CCCCn1nnnc1SCC(=O)Nc1cccc(C)n1`, the viability was 108% in test [1]; 108% (inactive) in test [3]; 111% (inactive) in test [4]; 113% (inactive) in test [5]; 105% in test [6] (setting [9]); 113% in test [6] (setting [10]). Further, the Her2 level in test [2] is 115% (inactive). For the same compound, the differential viability (reversal) in test [6] (H69AR cells + 2 uM doxorubicin) was 7.5% (inactive). In addition, the inhibition in test [7] was 2.3% (inactive); in test [8] it was 3.5% (inactive).
Consider `CCOC(=O)c1nnn(CC(=O)Nc2cccc(OC)c2)c1C(=O)OCC`, for which the viability is 92.5% in test [1]; 92.5% (inactive) in test [3]; 100% (inactive) in test [4]; 83.7% (inactive) in test [5]; 86.3% in test [6] (setting [9]); 83.7% in test [6] (setting [10]). Also, the Her2 level in test [2] was 86.5% (inactive). For the same compound, the differential viability (reversal) in test [6] (H69AR cells + 2 uM doxorubicin) was -2.59% (inactive). For the same compound, the inhibition in test [7] is -4.53% (inactive); in test [8] it was 0.98% (inactive).
As to `Cc1nc(CNS(=O)(=O)c2cc(C)c(C)cc2C)cs1`, the viability is 99% in test [1]; 99% (inactive) in test [3]; 121% (inactive) in test [4]; 94.3% (inactive) in test [5]; 89.9% in test [6] (setting [9]); 94.3% in test [6] (setting [10]). Also, in test [2], the Her2 level was 89% (inactive). In addition, in test [6] (H69AR cells + 2 uM doxorubicin), the differential viability (reversal) was 4.38% (inactive). Also, the inhibition in test [7] is -7.57% (inactive); in test [8], 1.67% (inactive).
Consider `CCOc1ccc2[nH]c(=O)c(CN(Cc3ccccc3)C(=O)N3CCCC3)cc2c1`, for which the viability is 100% in test [1]; 100% (inactive) in test [3]; 78.4% (inactive) in test [4]; 82.1% (inactive) in test [5]; 80.1% in test [6] (setting [9]); 82.1% in test [6] (setting [10]). The Her2 level in test [2] is 77% (inactive). In addition, the differential viability (reversal) in test [6] (H69AR cells + 2 uM doxorubicin) was 1.97% (inactive). Besides, the inhibition is -2.5% (inactive) in test [7] and -1.9% (inactive) in test [8].
As to `CCOC(=O)c1sc(NC(=O)CSc2nnc3c4ccccc4n(CC)c3n2)nc1C`, the viability was 83.5% in test [1]; 83.5% (inactive) in test [3]; 104% (inactive) in test [4]; 96.2% (inactive) in test [5]; 96.7% in test [6] (setting [9]); 96.2% in test [6] (setting [10]). Besides, in test [2], the Her2 level was 104% (inactive). The differential viability (reversal) in test [6] (H69AR cells + 2 uM doxorubicin) is -0.44% (inactive). Moreover, the inhibition in test [7] is 1.67% (inactive); in test [8] it was -3.33% (inactive).
As to `COc1ccccc1OCc1ccc(C(=O)OCC2CCCO2)o1` (stereo not given), the viability is 97.5% in test [1]; 97.5% (inactive) in test [3]; 106% (inactive) in test [4]; 100% (inactive) in test [5]; 99.8% in test [6] (setting [9]); 100% in test [6] (setting [10]). Further, the Her2 level in test [2] was 112% (inactive). In addition, the differential viability (reversal) in test [6] (H69AR cells + 2 uM doxorubicin) is 0.33% (inactive). The inhibition in test [7] was -5.39% (inactive); in test [8], -3.27% (inactive).
On to `Cc1ccc(S(=O)(=O)NCCNC(=O)c2ccccc2)cc1`, for which the viability was 99% in test [1]; 99% (inactive) in test [3]; 105% (inactive) in test [4]; 99.2% (inactive) in test [5]; 79.5% in test [6] (setting [9]); 99.2% in test [6] (setting [10]). The Her2 level in test [2] was 82% (inactive). The differential viability (reversal) in test [6] (H69AR cells + 2 uM doxorubicin) is 19.7% (inactive). Besides, the inhibition in test [7] was -8.92% (inactive); in test [8] it was -0.83% (inactive).
Take `Cc1cc(NC(=O)CSc2nc3ccsc3c(=O)n2NC(=O)c2ccccc2)no1`: the viability in test [1] was 94.5%; in test [3], 94.5% (inactive); in test [4] it was 93.9% (inactive); in test [5] it was 97.1% (inactive); in test [6] (setting [9]), 85.1%; in test [6] (setting [10]) it was 97.1%. The Her2 level in test [2] was 100% (inactive). Further, the differential viability (reversal) in test [6] (H69AR cells + 2 uM doxorubicin) was 12% (inactive). Further, the figures for the inhibition in test [7] and in test [8] were -0.93% (inactive) and 13.8% (inactive), respectively.
With `CCOC(=O)c1cccc(NC(=O)Cn2cnc3c2c(=O)n(C)c(=O)n3C)c1`, the viability in test [1] is 104%; in test [3] it was 104% (inactive); in test [4], 102% (inactive); in test [5], 91.2% (inactive); in test [6] (setting [9]), 97.5%; in test [6] (setting [10]) it was 91.2%. Also, the Her2 level in test [2] is 91.5% (inactive). In test [6] (H69AR cells + 2 uM doxorubicin), the differential viability (reversal) was -6.33% (inactive). Further, the inhibition in test [7] was -2.97% (inactive); in test [8] it was -9.33% (inactive).
Take `Cn1cccc1Cc1nnc(SCC(=O)Nc2ccccc2F)n1-c1ccc(F)cc1`: the viability in test [1] is 87.5%; in test [3], 87.5% (inactive); in test [4], 103% (inactive); in test [5], 98.2% (inactive); in test [6] (setting [9]), 101%; in test [6] (setting [10]), 98.2%. In test [2], the Her2 level is 99.5% (inactive). In addition, the differential viability (reversal) in test [6] (H69AR cells + 2 uM doxorubicin) is -2.87% (inactive). Further, the inhibition in test [7] is -1.28% (inactive); in test [8], -6.5% (inactive).
As for `Cc1cc2ncc(C(=O)Nc3ccccc3)c(C)n2n1`, the viability in test [1] is 94%; in test [3], 94% (inactive); in test [4], 124% (inactive); in test [5], 99.5% (inactive); in test [6] (setting [9]), 86.8%; in test [6] (setting [10]), 99.5%. For the same compound, the Her2 level in test [2] is 94% (inactive). Moreover, the differential viability (reversal) in test [6] (H69AR cells + 2 uM doxorubicin) is 12.7% (inactive). Also, the inhibition is -4.34% (inactive) in test [7] and -0.48% (inactive) in test [8].
`COc1ccc(OC)c(C2=Nn3c(nnc3C3CCCCC3)SC2)c1`: the viability in test [1] is 94%; in test [3] it was 94% (inactive); in test [4], 75.4% (inactive); in test [5], 78.1% (inactive); in test [6] (setting [9]), 78%; in test [6] (setting [10]) it was 78.1%. Moreover, in test [2], the Her2 level is 104% (inactive). In addition, the differential viability (reversal) in test [6] (H69AR cells + 2 uM doxorubicin) is 0.07% (inactive). Also, the inhibition in test [7] is 5.92% (inactive); in test [8] it was 3.06% (inactive).
`COC(=O)c1[nH]c2cccc(C)c2c1NC(=O)CN1CCCc2ccccc21`: the viability in test [1] is 77.5%; in test [3], 77.5% (inactive); in test [4], 67.1% (inactive); in test [5], 78.8% (inactive); in test [6] (setting [9]), 76.7%; in test [6] (setting [10]) it was 78.8%. The Her2 level in test [2] is 92% (inactive). The differential viability (reversal) in test [6] (H69AR cells + 2 uM doxorubicin) was 2.1% (inactive). Further, the inhibition in test [7] is -1.47% (inactive); in test [8] it was 2.79% (inactive).
Consider `Cn1c(SCC(=O)Nc2ccc3c(c2)OCO3)nnc1-c1cnccn1`, for which the viability was 106% in test [1]; 106% (inactive) in test [3]; 93.5% (inactive) in test [4]; 94.6% (inactive) in test [5]; 88.1% in test [6] (setting [9]); 94.6% in test [6] (setting [10]). In test [2], the Her2 level is 82.5% (inactive). For the same compound, the differential viability (reversal) in test [6] (H69AR cells + 2 uM doxorubicin) is 6.5% (inactive). The inhibition was -6.05% (inactive) in test [7] and 2.33% (inactive) in test [8].
Take `Nn1c(SCC(=O)Nc2ccc(F)cc2)nnc1-c1cccnc1`: the viability in test [1] was 90.5%; in test [3] it was 90.5% (inactive); in test [4], 95.1% (inactive); in test [5], 103% (inactive); in test [6] (setting [9]) it was 95.5%; in test [6] (setting [10]), 103%. Further, the Her2 level in test [2] was 81% (inactive). Moreover, in test [6] (H69AR cells + 2 uM doxorubicin), the differential viability (reversal) was 7.72% (inactive). Further, the results for the inhibition in test [7] and in test [8] were -0.26% (inactive) and -3.67% (inactive), respectively.

The record behind these values is PubChem BioAssay.
